Assay results: ChEMBL document CHEMBL4118245, “Stereoselective synthesis of new rac-quercitols containing hydroxymethyl groups as glucosidase inhibitors” (Bioorg Med Chem Lett, 2018)

Key:
[1] = Inhibition of almond beta-glucosidase using p-nitrophenyl D-glucopyranoside as substrate after 3 mins by UV/Vis spectrophotometric method; design: species or system Prunus dulcis
How it was run: (§1)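 Compounds were tested at 10, 20, 25, 45, 80, 120 and 180 µM, with percent enzyme inhibition reported at each level. Acarbose served as the positive control. The study ran four experiments per compound, each in triplicate, and reports mean ± S.D. IC50 is the concentration giving 50% inhibition of enzyme activity under the assay conditions, taken from this concentration series.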

Saccharomyces cerevisiae [2] = experiment: Inhibition of Saccharomyces cerevisiae alpha-glucosidase at 180 uM using 4-nitrophenyl D-glucopyranoside as substrate after 3 mins by UV/Vis spectrophotometric method relative to control; how it was run: as §1
Prunus dulcis [3] = experiment: Inhibition of almond beta-glucosidase at 180 uM using p-nitrophenyl D-glucopyranoside as substrate after 3 mins by UV/Vis spectrophotometric method relative to control; how it was run: as §1
Saccharomyces cerevisiae [4] = experiment: Inhibition of Saccharomyces cerevisiae alpha-glucosidase at 45 uM using 4-nitrophenyl D-glucopyranoside as substrate after 3 mins by UV/Vis spectrophotometric method relative to control; how it was run: as §1
Prunus dulcis [5] = experiment: Inhibition of almond beta-glucosidase at 20 uM using p-nitrophenyl D-glucopyranoside as substrate after 3 mins by UV/Vis spectrophotometric method relative to control; how it was run: as §1
Saccharomyces cerevisiae [6] = experiment: Inhibition of Saccharomyces cerevisiae alpha-glucosidase at 120 uM using 4-nitrophenyl D-glucopyranoside as substrate after 3 mins by UV/Vis spectrophotometric method relative to control; how it was run: as §1
Prunus dulcis [7] = experiment: Inhibition of almond beta-glucosidase at 25 uM using p-nitrophenyl D-glucopyranoside as substrate after 3 mins by UV/Vis spectrophotometric method relative to control; how it was run: as §1
Saccharomyces cerevisiae [8] = experiment: Inhibition of Saccharomyces cerevisiae alpha-glucosidase at 25 uM using 4-nitrophenyl D-glucopyranoside as substrate after 3 mins by UV/Vis spectrophotometric method relative to control; how it was run: as §1
Prunus dulcis [9] = experiment: Inhibition of almond beta-glucosidase at 120 uM using p-nitrophenyl D-glucopyranoside as substrate after 3 mins by UV/Vis spectrophotometric method relative to control; how it was run: as §1
Prunus dulcis [10] = experiment: Inhibition of almond beta-glucosidase at 45 uM using p-nitrophenyl D-glucopyranoside as substrate after 3 mins by UV/Vis spectrophotometric method relative to control; how it was run: as §1
Prunus dulcis [11] = experiment: Inhibition of almond beta-glucosidase at 80 uM using p-nitrophenyl D-glucopyranoside as substrate after 3 mins by UV/Vis spectrophotometric method relative to control; how it was run: as §1
Saccharomyces cerevisiae [12] = experiment: Inhibition of Saccharomyces cerevisiae alpha-glucosidase at 80 uM using 4-nitrophenyl D-glucopyranoside as substrate after 3 mins by UV/Vis spectrophotometric method relative to control; how it was run: as §1
Prunus dulcis [13] = experiment: Inhibition of almond beta-glucosidase at 10 uM using p-nitrophenyl D-glucopyranoside as substrate after 3 mins by UV/Vis spectrophotometric method relative to control; how it was run: as §1
Saccharomyces cerevisiae [14] = experiment: Inhibition of Saccharomyces cerevisiae alpha-glucosidase at 10 uM using 4-nitrophenyl D-glucopyranoside as substrate after 3 mins by UV/Vis spectrophotometric method relative to control; how it was run: as §1
Saccharomyces cerevisiae [15] = experiment: Inhibition of Saccharomyces cerevisiae alpha-glucosidase at 20 uM using 4-nitrophenyl D-glucopyranoside as substrate after 3 mins by UV/Vis spectrophotometric method relative to control; how it was run: as §1
[16] = Inhibition of Saccharomyces cerevisiae alpha-glucosidase using 4-nitrophenyl D-glucopyranoside as substrate after 3 mins by UV/Vis spectrophotometric method; how it was run: as §1

IC50 [1] [µM]	inhibition (Saccharomyces cerevisiae [2]) [%]	inhibition (Prunus dulcis [3]) [%]	inhibition (Saccharomyces cerevisiae [4]) [%]	inhibition (Prunus dulcis [5]) [%]	inhibition (Saccharomyces cerevisiae [6]) [%]	inhibition (Prunus dulcis [7]) [%]	inhibition (Saccharomyces cerevisiae [8]) [%]	inhibition (Prunus dulcis [9]) [%]	inhibition (Prunus dulcis [10]) [%]	inhibition (Prunus dulcis [11]) [%]	inhibition (Saccharomyces cerevisiae [12]) [%]	inhibition (Prunus dulcis [13]) [%]	inhibition (Saccharomyces cerevisiae [14]) [%]	inhibition (Saccharomyces cerevisiae [15]) [%]	IC50 [16] [µM]	SMILES
198	25	51.8	19	20.4	22	29	14	42.7	34.3	37.5	20	18	2	6	–	OC[C@H]1C[C@H](O)[C@H](O)[C@H](O)[C@H]1CO
–	42	30.8	21	4.98	40	12.7	19	20.2	13.7	19.1	31	2.2	10	13	–	OC[C@H]1C[C@H](O)[C@@H](O)[C@@H](O)[C@H]1CO
–	42.2	33.3	19.9	27.8	37.6	28.4	19.4	32.1	30.4	31.8	21.4	3.4	15.8	18.8	–	OC[C@H]1C[C@@H](O)[C@H](O)[C@H](O)[C@H]1CO
57.8	74	66	46	25	63	29	33	60	39	52	60	17	22	30	52.5	C[C@H]1O[C@H](O[C@H]2[C@H](O)[C@@H](O)[C@@H](O[C@H]3[C@H](O)[C@@H](O)C(O)O[C@@H]3CO)O[C@@H]2CO)[C@H](O)[C@@H](O)[C@@H]1N[C@H]1C=C(CO)[C@@H](O)[C@H](O)[C@H]1O (some centres undefined) [ACARBOSE]
